From ChEMBL document CHEMBL1137658, “Effect of caspofungin on metabolite profiles of Aspergillus species determined by nuclear magnetic resonance spectroscopy” (2007) come the findings set out here.

Converted amounts (≈) assume the structure as drawn.

Assay [1] relates to Aspergillus terreus. In words: Antifungal activity against Aspergillus terreus isolate 04-188-2548 after 48 hrs by broth microdilution method. The assay is classed as functional. The following applies: isolate 04-188-2548, 48 h.
Assay [2] relates to Aspergillus niger. In words: Antifungal activity against Aspergillus niger isolate 05-290-2479 after 48 hrs by broth microdilution method. The assay is classed as functional. Particulars: isolate 05-290-2479, 48 h. In outline: (§1)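 Modified CLSI M38-A broth microdilution in RPMI 1640 with l-glutamine, 2% glucose (not 0.2%), MOPS pH 7. Serial drug dilutions 0.03125 to 16 μg/ml in microtiter plates stored at −70°C up to 3 weeks. Run in duplicate. MIC = lowest concentration completely inhibiting visible growth.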
(In broth dilution the organism is exposed to a series of concentrations in liquid medium.)

The subject of assay [3] is Aspergillus niger. In words: Antifungal activity against Aspergillus niger isolate 05-112-3701 after 48 hrs by broth microdilution method. The assay is classed as functional. The following applies: isolate 05-112-3701, 48 h. In outline:
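CLSI M38-A broth microdilution, modified to use RPMI 1640 with 2% glucose (instead of 0.2%), 0.3 g/liter l-glutamine and 0.165 M MOPS at pH 7. Drug twofold dilutions 0.03125–16 μg/ml. Run in duplicate. MIC is the lowest concentration with no visible growth. For the lipopeptide, MEC is read at 48 h as the lowest concentration giving aberrant hyphae under an inverted microscope.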

For assay [4], the system named is Aspergillus nidulans. In words: Antifungal activity against Aspergillus nidulans isolate 05-326-1785 after 72 hrs by broth microdilution method. The following applies: isolate 05-326-1785, 72 h. The assay is classed as functional. Summed up:
as §1

Assay [5] concerns Aspergillus nidulans. In words: Antifungal activity against Aspergillus nidulans isolate 00-202661 after 72 hrs by broth microdilution method. It counts as functional. Particulars: isolate 00-202661, 72 h. Summed up: as §1
Assay [6] relates to Aspergillus flavus. The experiment in a line: Antifungal activity against Aspergillus flavus ATCC 204304 after 48 hrs by broth microdilution method. Particulars: ATCC 204304, 48 h. It counts as functional. Summed up: as §1
Assay [7] has as its system Aspergillus flavus. The experiment in a line: Antifungal activity against Aspergillus flavus isolate 05-314-1100 after 48 hrs by broth microdilution method. The assay is classed as functional. Particulars: isolate 05-314-1100, 48 h.
The test system of assay [8] is Aspergillus fumigatus. In words: Inhibition of metabolite production in Aspergillus fumigatus ATCC 204305 assessed as lowest drug concentration required to inhibit 50% fungal metabolite production after 72 hrs in presence of 2 % glucose by NMR spectroscopy. It counts as functional. In outline:
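Caspofungin dilutions with A. fumigatus ATCC 204305 in RPMI 1640-2% glucose-MOPS, incubated 72 h. ¹H NMR of medium. MEP = lowest concentration giving ≥50% fall in malate, glycine betaine or fumarate peak areas.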

The test system of assay [9] is Aspergillus terreus. In words: Inhibition of metabolite production in Aspergillus terreus isolate 06-059-2428 assessed as lowest drug concentration required to inhibit 50% ethanol production after 48 hrs in presence of 2 % glucose by NMR spectroscopy. It counts as functional. Summed up:
(§2)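 Cultures grown in RPMI 1640-2% glucose-MOPS with drug series, 48 h. Culture media analysed by 600-MHz ¹H NMR. MEP taken from stack plots and peak integrals of resolved resonances, as lowest drug concentration suppressing nutrient use or metabolite production by ≥50%. Alternative MEP: lowest concentration raising fumarate >50%.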

Assay [10] concerns Aspergillus terreus. In words: Inhibition of metabolite production in Aspergillus terreus isolate 04-188-2548 assessed as lowest drug concentration required to inhibit 50% ethanol, fumarate, malate production after 48 hrs in presence of 2 % glucose by NMR spectroscopy. The assay is classed as functional. Summed up:
as §2

Assay [11] relates to Aspergillus niger. The experiment in a line: Inhibition of metabolite production in Aspergillus niger isolate 05-112-3701 assessed as lowest drug concentration required to inhibit 50% citrate production after 48 hrs in presence of 2 % glucose by NMR spectroscopy. It counts as functional. In outline:
as §2

Assay [12] has as its system Aspergillus nidulans. The experiment in a line: Inhibition of metabolite production in Aspergillus nidulans isolate 05-326-1785 assessed as lowest drug concentration required to inhibit 50% fumarate production after 72 hrs in presence of 2 % glucose by NMR spectroscopy. The assay is classed as functional. In outline: (§3)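 A. nidulans grows slowly, so spectra were recorded after 72 h incubation in RPMI 1640-2% glucose-MOPS with drug dilutions. 600-MHz ¹H NMR of culture medium. Fumarate peak integrals plotted against drug concentration. MEP = lowest concentration with ≥50% fall in fumarate.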

The subject of assay [13] is Aspergillus nidulans. The experiment in a line: Inhibition of metabolite production in Aspergillus nidulans isolate 00-202661 assessed as lowest drug concentration required to inhibit 50% fumarate production after 72 hrs in presence of 2 % glucose by NMR spectroscopy. The assay is classed as functional. Summed up:
as §3

Assay [14] deals with Aspergillus flavus. In words: Inhibition of metabolite production in Aspergillus flavus ATCC 204304 assessed as lowest drug concentration required to inhibit 50% fumarate, malate production after 48 hrs in presence of 2 % glucose by NMR spectroscopy. The assay is classed as functional. Summed up:
as §2

For assay [15], the system named is Aspergillus flavus. The experiment in a line: Inhibition of metabolite production in isolate Aspergillus flavus 05-314-1100 assessed as lowest drug concentration required to inhibit 50% fumarate, malate production after 48 hrs in presence of 2 % glucose by NMR spectroscopy. It counts as functional, isolate  05-314-1100. In outline:
as §2

In assay [16] the test system is Aspergillus flavus. The experiment in a line: Increase in metabolite production in Aspergillus flavus isolate 05-314-1100 assessed as lowest drug concentration required to increase >50% fumarate production after 48 hrs in presence of 2 % glucose by NMR spectroscopy. The assay is classed as functional. In outline: as §2
In assay [17] the test system is Aspergillus niger. In words: Inhibition of metabolite production in Aspergillus niger isolate 05-290-2479 assessed as lowest drug concentration required to inhibit 50% citrate production after 48 hrs in presence of 2 % glucose by NMR spectroscopy. It counts as functional. In outline: as §2
In assay [18] the test system is Aspergillus fumigatus. The experiment in a line: Inhibition of metabolite production in Aspergillus fumigatus ATCC 204305 assessed as lowest drug concentration required to inhibit 50% glycine betain, fumarate, malate production after 48 hrs in presence of 2 % glucose by NMR spectroscopy. The assay is classed as functional. Summed up:
as §2

Assay [19] relates to Aspergillus fumigatus. In words: Inhibition of metabolite production in Aspergillus fumigatus isolate 06-067-1639 assessed as lowest drug concentration required to inhibit 50% glycine betaine, fumarate, malate production after 48 hrs in presence of 2 % glucose by NMR spectroscopy. It counts as functional. Summed up:
as §2

Assay [20] deals with Aspergillus terreus. In words: Antifungal activity against Aspergillus terreus isolate 06-059-2428 after 48 hrs by broth microdilution method. The following applies: isolate 06-059-2428, 48 h. The assay is classed as functional. Summed up:
as §1

In assay [21] the test system is Aspergillus fumigatus. The experiment in a line: microbe, parasite or virus in culture. Particulars: isolate 06-067-1639, 48 h.
Assay [22] deals with Aspergillus fumigatus. The experiment in a line: microbe, parasite or virus in culture. Particulars: ATCC 204305, 48 h.
Assay [23] concerns Aspergillus fumigatus. In words: microbe, parasite or virus in culture. The following applies: ATCC 204305, 72 h.

For the compound `C[C@@H]1[C@H](O)[C@@H](C)/C=C/C=C/C=C/C=C/C=C/C=C/C=C/[C@H](O[C@@H]2O[C@H](C)[C@@H](O)[C@H](N)[C@@H]2O)C[C@@H]2O[C@](O)(C[C@@H](O)C[C@@H](O)[C@H](O)CC[C@@H](O)C[C@@H](O)CC(=O)O[C@H]1C)C[C@H](O)[C@H]2C(=O)O` [AMPHOTERICIN B], the MIC was 2 µg/mL (≈ 2.16 µM) in [1]; 0.25 µg/mL (≈ 0.271 µM) in [2]; 0.5 µg/mL (≈ 0.541 µM) in assay [3]; 0.5 µg/mL (≈ 0.541 µM) in [4]; 1 µg/mL (≈ 1.08 µM) in assay [5]; 8 µg/mL (≈ 8.66 µM) in assay [6]. For the same compound, the MIC in assay [7] came out at 4 µg/mL (≈ 4.33 µM); in [20], 1 µg/mL (≈ 1.08 µM); in [21] it was 1 µg/mL (≈ 1.08 µM); in [22] it was 1 µg/mL (≈ 1.08 µM); in assay [23], 1 µg/mL (≈ 1.08 µM). Besides, the Activity was 1 µg/mL in assay [8]; 0.06 µg/mL in assay [9]; 2 µg/mL in assay [10]; 0.25 µg/mL in [11]; 0.5 µg/mL in [12]; 0.25 µg/mL in assay [13]. Further, the Activity in [14] was determined as 2 µg/mL; in assay [15] it was 2 µg/mL; in assay [16], 0.06 µg/mL; in assay [17], 0.125 µg/mL; in assay [18], 0.25 µg/mL; in [19], 0.5 µg/mL.
